Reference: ChEMBL document CHEMBL4007460, “17β-Hydroxywithanolides as Sensitizers of Renal Carcinoma Cells to Tumor Necrosis Factor-α Related Apoptosis Inducing Ligand (TRAIL) Mediated Apoptosis: Structure-Activity Relationships” (J Med Chem, 2017)
Activity calls are given as the source filed them. The calls are words filed in the database; no cut-off is given here.

Legend:
ACHN [1] = assay: Sensitization of TRAIL-induced apoptosis in human ACHN cells assessed as reduction in cell viability preincubated for 2 hrs followed by addition of TRAIL measured after 18 hrs by MTS assay; type: functional, cell-based
Procedure, shortened: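 ACHN cells were seeded at 5000/well and rested overnight at 37 °C, in RPMI with 5% FCS, glutamine, NEAA, pyruvate, HEPES and 2-mercaptoethanol. Compound pretreatment ran 2 h, then TRAIL was added to 50 ng/mL for 18 h at 37 °C. Viability was read by MTS (2 h, A490). IC50 values (cell number reduced 50%) came from dose-response curves; triplicates, at least 3 independent experiments, ± SD.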

[2] = Glutathione reactivity in DMSO assessed as formation of MIchael adduct with GSH at pH 7.4 after 24 hrs in presence of NAC by HPLC method
Procedure, shortened: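 Withanolide (2.12 μM in DMSO, 0.5 mL) mixed with equal volume of 4.24 μM GSH or NAC solution at pH 7.4, 37 °C. Aliquots taken at 0, 0.5, 2, 4, 8, 24 h, stored −80 °C; unreacted withanolide quantified by C18 HPLC (H2O with 40 mM NH4OAc–MeOH gradient, UV 230 nm) using peak area.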

ACHN [3] = assay: Reduction cFLIP level in human ACHN cells at 500 nM after 18 hrs by Western blot analysis; type: functional, cell-based
Procedure, shortened: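 ACHN cells (RPMI, 5% FBS) plated 1.5×10^6/well, grown overnight at 37 °C, then exposed to compound at 500 nM for 18 h. Lysed in RIPA with protease/phosphatase inhibitors and zVAD-FMK; 20 μg protein per lane immunoblotted with anti-FLIP (7F10); GAPDH as loading control.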

ACHN [4] = assay: Cytotoxicity in human ACHN cells assessed as reduce cell number after 48 hrs by MTS assay; type: cell-based
Procedure, shortened: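 ACHN cells exposed to compound for 48 h at 37 °C; viable cell number by MTS read-out. Triplicate determinations; IC50 (concentration reducing cell number by 50%) from 3 independent experiments, ± SD.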

Structure (SMILES) | IC50 (ACHN [1]) | further results
CC(=O)OCC1=C(C)C(=O)O[C@@H]([C@](C)(O)[C@]2(O)C[C@H](OC(C)=O)[C@@]3(O)[C@@H]4CC=C5CC=CC(=O)[C@]5(C)[C@H]4CC[C@@]32COC(C)=O)C1 | > 4000 nM | 
CC(=O)OC[C@]12CC[C@H]3[C@@H](CC=C4CC=CC(=O)[C@@]43C)[C@]1(O)[C@@H](OC(C)=O)C[C@@]2(O)[C@@](C)(O)[C@H]1CC(C)=C(CO)C(=O)O1 | > 4000 nM | 
CC(=O)OC[C@]12CC[C@H]3[C@@H](C[C@@H]4O[C@@]45CC=CC(=O)[C@]35C)[C@]1(O)CC[C@@]2(O)[C@@](C)(O)[C@H]1CC(C)=C(C)C(=O)O1 | > 4000 nM | Activity [2]: inactive
CC(=O)OC[C@]12CC[C@H]3[C@@H](CC=C4CC=CC(=O)[C@@]43C)[C@]1(O)[C@@H](OC(C)=O)C[C@@]2(O)[C@@](C)(O)[C@H]1CC(C)=C(C)C(=O)O1 | > 4000 nM | 
CC(=O)OC[C@]12CC[C@H]3[C@@H](C[C@H]4O[C@]45CC=CC(=O)[C@]35C)[C@]1(O)[C@@H](O)C[C@@]2(O)[C@@](C)(O)[C@H]1CC(C)=C(C)C(=O)O1 | > 4000 nM | 
CC1=C(C)C(=O)O[C@@H]([C@](C)(O)[C@]2(O)CC[C@@]3(O)[C@@H]4CC=C5[C@H](O)C=CC(=O)[C@]5(C)[C@H]4CC[C@]23C)C1 | 284 nM | 
CC1=C(C)C(=O)O[C@@H]([C@](C)(O)[C@]2(O)CC[C@@]3(O)[C@@H]4C[C@H]5O[C@]56CCCC(=O)[C@]6(C)[C@H]4CC[C@]23CO)C1 | > 4000 nM | 
CC(=O)OC[C@]12CC[C@H]3[C@@H](CC=C4CC=CC(=O)[C@@]43C)[C@]1(O)[C@@H](OC(C)=O)C[C@@]2(O)[C@@](C)(O)[C@H]1CC(C)=C(CO[C@@H]2O[C@H](CO)[C@@H](O)[C@H](O)[C@H]2O)C(=O)O1 | > 4000 nM | 
CC(=O)OC[C@]12CC[C@H]3[C@@H](C[C@H]4O[C@]45CC=CC(=O)[C@]35C)[C@]1(O)[C@@H](OC(C)=O)C[C@@]2(O)[C@@](C)(O)[C@H]1CC(C)=C(C)C(=O)O1 | > 4000 nM | 
CC(=O)OC[C@]12CC[C@H]3[C@@H](CC=C4CC=CC(=O)[C@@]43C)[C@]1(O)[C@@H](OC(C)=O)C[C@@]2(O)[C@@](C)(O)[C@H]1CC(CO)=C(C)C(=O)O1 | > 4000 nM | 
CC(=O)OC[C@]12CC[C@H]3[C@@H](C[C@H]4O[C@]45CC=CC(=O)[C@]35C)[C@]1(O)CC[C@@]2(O)[C@@](C)(O)[C@H]1C[C@]2(C)O[C@]2(C)C(=O)O1 | 1250 nM | 
CC(=O)O[C@H]1C=CC(=O)[C@]2(C)[C@H]3CC[C@]4(C)[C@](O)([C@@](C)(O)[C@H]5CC(C)=C(C)C(=O)O5)CC[C@@]4(O)[C@@H]3C[C@H]3O[C@]132 | 76 nM | Activity (ACHN [3]): Active; Activity [2]: Active; Activity (ACHN [4]): Toxic
CC1=C(C)C(=O)O[C@@H]([C@](C)(O)[C@]2(O)CC[C@@]3(O)[C@@H]4C[C@H]5O[C@]56[C@@H](OC(=O)n5ccnc5)C=CC(=O)[C@]6(C)[C@H]4CC[C@]23C)C1 | 233 nM | 
CC1=C(C)C(=O)O[C@@H]([C@](C)(O)[C@]2(O)CC[C@@]3(O)[C@@H]4C[C@H]5O[C@]56[C@@H](O)C=CC(=O)[C@]6(C)[C@H]4CC[C@]23C)C1 | 563 nM | Activity [2]: Active; Activity (ACHN [4]): Toxic
CC(=O)OC[C@]12CC[C@H]3[C@@H](CC=C4CC=CC(=O)[C@@]43C)[C@]1(O)CC[C@@]2(O)[C@@](C)(O)[C@H]1CC(C)=C(C)C(=O)O1 | 564 nM | 
CC(=O)OC[C@]12CC[C@H]3[C@@H](CC=C4CC=CC(=O)[C@@]43C)[C@]1(O)[C@@H](O)C[C@@]2(O)[C@@](C)(O)[C@H]1CC(C)=C(C)C(=O)O1 | > 4000 nM | 

Structure (SMILES) | IC50 (ACHN [1]) | further results
CO[C@H]1CC(=O)[C@]2(C)[C@H]3CC[C@]4(COC(C)=O)[C@](O)([C@@](C)(O)[C@H]5CC(C)=C(C)C(=O)O5)CC[C@@]4(O)[C@@H]3C[C@H]3O[C@]32C1 | > 4000 nM | 
CC(=O)OC[C@]12CC[C@H]3[C@@H](C[C@H]4O[C@]45C[C@@H](N=[N+]=[N-])CC(=O)[C@]35C)[C@]1(O)CC[C@@]2(O)[C@@](C)(O)[C@H]1CC(C)=C(C)C(=O)O1 | 251 nM | 
CC1=C(C)C(=O)O[C@@H]([C@](C)(O)[C@]2(O)CC[C@@]3(O)[C@@H]4C[C@H]5O[C@]56CC=CC(=O)[C@]6(C)[C@H]4CC[C@]23CO)C1 | 1950 nM | 
COC(=O)O[C@H]1C=CC(=O)[C@]2(C)[C@H]3CC[C@]4(C)[C@](O)([C@@](C)(O)[C@H]5CC(C)=C(C)C(=O)O5)CC[C@@]4(O)[C@@H]3C[C@H]3O[C@]132 | 111 nM | Activity (ACHN [3]): Active; Activity [2]: Active; Activity (ACHN [4]): Toxic
CC(=O)OC[C@]12CC[C@H]3[C@@H](CC=C4C[C@@H](OS(=O)(=O)O)CC(=O)[C@@]43C)[C@]1(O)CC[C@@]2(O)[C@@](C)(O)[C@H]1CC(C)=C(C)C(=O)O1 | > 4000 nM | 
CC1=C(C)C(=O)O[C@@H]([C@](C)(O)[C@]2(O)CC[C@@]3(O)[C@@H]4C[C@H]5O[C@]56[C@@H](O)[C@@H](N=[N+]=[N-])CC(=O)[C@]6(C)[C@H]4CC[C@]23C)C1 | 1800 nM | 
CC(=O)O[C@@H]1C=CC(=O)[C@]2(C)[C@H]3CC[C@]4(C)[C@](O)([C@@](C)(O)[C@H]5CC(C)=C(C)C(=O)O5)CC[C@@]4(O)[C@@H]3C[C@H]3O[C@]132 | 90 nM | Activity [2]: Active; Activity (ACHN [4]): Toxic
CC1=C(C)C(=O)O[C@@H]([C@](C)(O)[C@]2(O)CC[C@@]3(O)[C@@H]4CC=C5C(=O)C=CC(=O)[C@]5(C)[C@H]4CC[C@]23C)C1 | 168 nM | 
CC(=O)OC[C@]12CC[C@H]3[C@@H](C[C@@H]4O[C@@]45CC=CC(=O)[C@]35C)[C@]1(O)[C@@H](O)C[C@@]2(O)[C@@](C)(O)[C@H]1CC(C)=C(C)C(=O)O1 | 1650 nM | 
CC(=O)OC[C@]12CC[C@H]3[C@@H](C[C@@H]4O[C@@]45CC=CC(=O)[C@]35C)[C@]1(O)[C@@H](OC(C)=O)C[C@@]2(O)[C@@](C)(O)[C@H]1CC(C)=C(C)C(=O)O1 | > 4000 nM | 
CC(=O)OC[C@]12CC[C@H]3[C@@H](C[C@H]4O[C@]45CCCC(=O)[C@]35C)[C@]1(O)CC[C@@]2(O)[C@@](C)(O)[C@H]1CC(C)=C(C)C(=O)O1 | > 4000 nM | 
CC(=O)OC[C@]12CC[C@H]3[C@@H](CC=C4C[C@@H](OS(=O)(=O)O)CC(=O)[C@@]43C)[C@]1(O)[C@@H](OC(C)=O)C[C@@]2(O)[C@@](C)(O)[C@H]1CC(C)=C(C)C(=O)O1 | > 4000 nM | 
CC(=O)OC[C@]12CC[C@H]3[C@@H](C[C@H]4O[C@]45C[C@@H](n4ccnc4)CC(=O)[C@]35C)[C@]1(O)CC[C@@]2(O)[C@@](C)(O)[C@H]1CC(C)=C(C)C(=O)O1 | 164 nM | 
CC1=C(C)C(=O)O[C@@H]([C@](C)(O)[C@]2(O)CC[C@@]3(O)[C@@H]4C[C@H]5O[C@]56C(=O)C=CC(=O)[C@]6(C)[C@H]4CC[C@]23C)C1 | > 4000 nM | 
CC(=O)OC[C@]12CC[C@H]3[C@@H](CC=C4CC=CC(=O)[C@@]43C)[C@]1(O)[C@@H](OC(C)=O)C[C@@]2(O)[C@@](C)(O)[C@H]1CC(CO[C@@H]2O[C@H](CO)[C@@H](O)[C@H](O)[C@H]2O)=C(C)C(=O)O1 | > 4000 nM | 
